From PMC5808564 (ChemMedChem, 2017) come the findings set out here.

In data set [1] the test system is T. brucei bloodstream form (BSF) parasites (cell line 90-13, a 427 strain). The data set is described as follows: microbe, parasite or virus in culture. It counts as cell-based, Trypanosoma brucei. Particulars: for inhibition at 10 µM: Trypanosoma brucei, A-427, read-out: % T. brucei BSF growth inhibition (10 μM), 10 μM compound; for inhibition at 10 µM / % T. brucei BSF growth inhibition (10 μM): BLD = below level of detection; for % T. brucei BSF growth inhibition (10 μM): 10 μM compound.

Another data set relates to IMR-90 human cells. As to the kind of experiment: Human cell line toxicity testing. Format: cell-based.
The target of data set [2] is recombinant T. brucei hexokinase 1 (rTbHK1) (Trypanosoma brucei, UniProt Q38C42). The data set is described as follows: biochemical. It counts as biochemical.
The target of data set [3] is T1, human HK 4 (human glucokinase, hGlk) (Homo sapiens, UniProt P35557).
T1 sequence (P35557 1-465): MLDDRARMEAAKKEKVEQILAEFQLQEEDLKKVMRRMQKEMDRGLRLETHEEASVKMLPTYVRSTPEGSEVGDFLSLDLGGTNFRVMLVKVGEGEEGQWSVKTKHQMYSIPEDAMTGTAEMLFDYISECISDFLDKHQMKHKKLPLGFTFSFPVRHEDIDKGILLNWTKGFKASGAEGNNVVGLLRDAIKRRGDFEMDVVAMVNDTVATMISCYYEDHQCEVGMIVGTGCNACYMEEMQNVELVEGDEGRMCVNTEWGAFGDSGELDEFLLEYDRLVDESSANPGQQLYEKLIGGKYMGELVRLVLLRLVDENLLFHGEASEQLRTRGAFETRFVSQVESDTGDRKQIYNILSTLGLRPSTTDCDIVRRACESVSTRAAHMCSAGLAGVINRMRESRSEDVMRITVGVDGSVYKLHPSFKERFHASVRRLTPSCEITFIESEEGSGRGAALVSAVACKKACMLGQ
The data set is described as follows: Specificity assay against human glucokinase. It counts as biochemical. Particulars: for inhibition at 10 µM: read-out: % hGlk inhibition (10 μM). The essentials: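 Uses human hexokinase 4 (glucokinase; GenBank BC001890). Activity is read through a coupled reaction in which glucose-6-phosphate dehydrogenase converts the glucose-6-phosphate formed to 6-phosphogluconate. The coincident NADPH formation is followed at 340 nm.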

Data set [4] can be described thus: Aqueous solubility, kinetic solubility method. The following applies: pH 7.4.
The next data set has as its system Thyroid hormone. As to the kind of experiment: PanLabs LeadProfilingScreen radioligand binding. The following applies: 10 μM, duplicate, rat. A digest of the protocol: (§1)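 Test compound screened once, at 10 μM, against a panel of mammalian targets; each run in duplicate. Values are percent inhibition at that single concentration; no IC50 determinations were made.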

The target in another data set is Dopamine D1 (Homo sapiens, UniProt P21728). As to the kind of experiment: PanLabs LeadProfilingScreen radioligand binding. The following applies: read-out: percent inhibition. The essentials:
as §1

Data set [5] is described as follows: Microsomal stability, mouse. Format: in vitro ADME.
A short description of the next data set: Plasma stability, mouse. Format: in vitro ADME.
Data set [6] concerns the target T2, Leukotriene, cysteinyl CysLT1 (Homo sapiens, UniProt Q9Y271).
T2 sequence (Q9Y271 1-337): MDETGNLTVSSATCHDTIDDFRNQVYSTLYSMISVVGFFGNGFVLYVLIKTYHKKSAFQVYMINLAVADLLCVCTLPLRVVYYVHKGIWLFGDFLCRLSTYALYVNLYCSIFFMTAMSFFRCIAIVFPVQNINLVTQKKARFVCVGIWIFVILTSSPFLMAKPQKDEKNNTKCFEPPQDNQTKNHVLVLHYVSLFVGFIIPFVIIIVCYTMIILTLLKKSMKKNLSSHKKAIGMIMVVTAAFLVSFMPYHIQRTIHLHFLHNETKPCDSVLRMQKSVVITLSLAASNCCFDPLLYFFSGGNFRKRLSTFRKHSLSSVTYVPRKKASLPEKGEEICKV
The data set is described as follows: PanLabs LeadProfilingScreen radioligand binding. The following applies: read-out: percent inhibition. The essentials: as §1

In another data set the target is Histamine H2 (Homo sapiens, UniProt P25021). The data set is described as follows: PanLabs LeadProfilingScreen radioligand binding. The following applies: read-out: percent inhibition. A digest of the protocol:
as §1

A short description of a further data set: Plasma protein binding. Format: in vitro ADME. Particulars: mouse, mouse species.
A short description of the next data set: Plasma stability, human. It counts as in vitro ADME.
For a further data set, the target named is Dopamine D3 (Homo sapiens, UniProt P35462). As to the kind of experiment: PanLabs LeadProfilingScreen radioligand binding. Particulars: read-out: percent inhibition. A digest of the protocol:
as §1

Another data set addresses T3, Adrenergic α1B (Rattus norvegicus, UniProt P15823).
T3 sequence (P15823 1-515): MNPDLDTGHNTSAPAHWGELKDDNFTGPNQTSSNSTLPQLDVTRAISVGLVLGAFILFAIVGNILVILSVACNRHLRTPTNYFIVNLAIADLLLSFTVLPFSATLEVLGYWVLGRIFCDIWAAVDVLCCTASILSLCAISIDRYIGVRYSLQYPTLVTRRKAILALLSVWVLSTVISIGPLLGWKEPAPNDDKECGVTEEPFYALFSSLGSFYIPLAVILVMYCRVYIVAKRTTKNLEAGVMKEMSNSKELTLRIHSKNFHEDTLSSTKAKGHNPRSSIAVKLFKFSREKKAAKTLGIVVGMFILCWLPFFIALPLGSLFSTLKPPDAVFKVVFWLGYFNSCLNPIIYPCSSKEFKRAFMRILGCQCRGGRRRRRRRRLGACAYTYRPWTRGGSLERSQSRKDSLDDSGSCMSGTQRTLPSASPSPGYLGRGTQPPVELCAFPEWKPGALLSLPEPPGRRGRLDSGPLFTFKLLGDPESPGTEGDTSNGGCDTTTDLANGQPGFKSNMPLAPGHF
As to the kind of experiment: PanLabs LeadProfilingScreen radioligand binding. Particulars: read-out: percent inhibition. The essentials:
as §1

Data set [7] concerns the target Dopamine transporter (DAT) (Homo sapiens, UniProt Q01959). The data set is described as follows: PanLabs LeadProfilingScreen radioligand binding. The following applies: read-out: percent inhibition. The essentials: as §1
Data set [8] deals with T4, Serotonin (5-hydroxytryptamine) 5-HT1A (Homo sapiens, UniProt P08908).
T4 sequence (P08908 1-422): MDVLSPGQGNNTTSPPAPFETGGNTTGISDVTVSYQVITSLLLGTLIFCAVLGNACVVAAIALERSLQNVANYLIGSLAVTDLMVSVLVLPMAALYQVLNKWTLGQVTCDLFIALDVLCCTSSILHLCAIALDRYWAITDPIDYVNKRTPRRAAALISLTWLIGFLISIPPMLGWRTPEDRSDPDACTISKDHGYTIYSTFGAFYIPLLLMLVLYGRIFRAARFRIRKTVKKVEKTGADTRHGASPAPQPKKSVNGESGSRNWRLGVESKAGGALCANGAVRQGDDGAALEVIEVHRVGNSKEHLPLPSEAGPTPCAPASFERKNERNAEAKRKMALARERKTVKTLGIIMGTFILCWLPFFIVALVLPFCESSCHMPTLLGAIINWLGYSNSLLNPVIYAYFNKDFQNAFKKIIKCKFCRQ
As to the kind of experiment: PanLabs LeadProfilingScreen radioligand binding. Particulars: read-out: percent inhibition. The essentials:
as §1

Data set [9] can be described thus: Microsomal stability, human. It counts as in vitro ADME.
[10] abbreviates: read-out: IMR90 toxicity (EC50), IMR-90 cells, 44-46 h.
Setting [11] is: read-out: rTbHK1 potency (IC50 ± SEM), average of n ≥ 3 experiments.
Where [12] appears, read: Homo sapiens, IMR-90, read-out: IMR90 toxicity (EC50).

Converted amounts (≈) assume the structure as drawn. Where two headings read alike, the source gives them in different places.

Chain of Dopamine D1 (P21728 whole entry): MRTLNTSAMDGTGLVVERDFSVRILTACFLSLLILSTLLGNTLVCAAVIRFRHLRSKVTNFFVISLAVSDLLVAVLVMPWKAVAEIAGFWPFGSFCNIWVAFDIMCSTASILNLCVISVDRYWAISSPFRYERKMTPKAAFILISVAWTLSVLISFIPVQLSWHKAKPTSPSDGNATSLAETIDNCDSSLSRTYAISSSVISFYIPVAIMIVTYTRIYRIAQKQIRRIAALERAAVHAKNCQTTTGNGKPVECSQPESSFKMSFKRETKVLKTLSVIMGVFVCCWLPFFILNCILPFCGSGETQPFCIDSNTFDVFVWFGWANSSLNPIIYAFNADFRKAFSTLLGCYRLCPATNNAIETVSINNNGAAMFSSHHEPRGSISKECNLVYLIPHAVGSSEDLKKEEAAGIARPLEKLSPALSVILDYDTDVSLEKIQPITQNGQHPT
Chain of Dopamine transporter (DAT) (Q01959 whole entry): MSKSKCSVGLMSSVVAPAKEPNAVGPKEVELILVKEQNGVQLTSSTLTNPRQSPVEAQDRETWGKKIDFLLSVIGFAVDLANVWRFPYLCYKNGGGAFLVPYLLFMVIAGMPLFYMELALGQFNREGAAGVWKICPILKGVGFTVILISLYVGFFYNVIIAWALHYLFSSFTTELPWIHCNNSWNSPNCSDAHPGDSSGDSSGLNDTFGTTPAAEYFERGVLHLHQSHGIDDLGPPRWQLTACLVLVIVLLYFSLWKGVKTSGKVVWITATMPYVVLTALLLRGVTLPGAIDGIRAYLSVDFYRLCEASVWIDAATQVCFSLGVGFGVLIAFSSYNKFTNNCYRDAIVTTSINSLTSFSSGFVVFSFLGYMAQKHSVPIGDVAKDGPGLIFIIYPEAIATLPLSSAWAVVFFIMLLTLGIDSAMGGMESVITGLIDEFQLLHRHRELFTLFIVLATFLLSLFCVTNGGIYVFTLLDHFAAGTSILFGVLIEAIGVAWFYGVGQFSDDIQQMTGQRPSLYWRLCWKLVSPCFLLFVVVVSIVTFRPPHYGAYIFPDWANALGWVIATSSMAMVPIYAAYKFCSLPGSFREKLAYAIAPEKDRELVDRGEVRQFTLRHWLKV
Chain of Histamine H2 (P25021 whole entry): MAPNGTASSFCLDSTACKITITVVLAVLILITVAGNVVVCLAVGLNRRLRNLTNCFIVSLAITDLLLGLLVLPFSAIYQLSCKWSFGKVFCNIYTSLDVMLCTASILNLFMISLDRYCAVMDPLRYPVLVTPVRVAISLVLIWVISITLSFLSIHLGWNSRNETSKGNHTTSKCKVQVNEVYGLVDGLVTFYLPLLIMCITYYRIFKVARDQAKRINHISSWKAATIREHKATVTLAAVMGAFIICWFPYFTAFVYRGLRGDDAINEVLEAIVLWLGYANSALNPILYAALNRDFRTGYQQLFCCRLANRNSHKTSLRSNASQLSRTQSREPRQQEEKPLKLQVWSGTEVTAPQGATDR
Chain of Dopamine D3 (P35462 whole entry): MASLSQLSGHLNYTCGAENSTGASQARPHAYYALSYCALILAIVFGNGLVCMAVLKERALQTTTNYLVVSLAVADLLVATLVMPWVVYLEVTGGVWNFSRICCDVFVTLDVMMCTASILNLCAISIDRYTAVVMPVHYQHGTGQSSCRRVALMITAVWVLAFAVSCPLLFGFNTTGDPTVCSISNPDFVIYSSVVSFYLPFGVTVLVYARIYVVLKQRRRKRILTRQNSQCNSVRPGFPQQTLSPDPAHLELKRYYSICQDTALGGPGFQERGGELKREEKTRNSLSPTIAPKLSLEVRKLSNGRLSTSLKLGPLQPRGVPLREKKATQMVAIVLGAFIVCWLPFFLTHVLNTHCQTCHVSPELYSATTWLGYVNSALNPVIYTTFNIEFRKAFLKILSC

As usually defined, the EC50 is the midpoint of the concentration-response curve. One may read the IC50 as the concentration that inhibits the measured activity by half. Regarding “4-methoxybenzamidochlorobenzoic acid [Compound 1]”, the “aqueous solubility (PBS buffer, pH 7.4)” value is given as greater than 274.3 μM. Further, the “activity on whole T. brucei BSF parasites (in words)” value in data set [1] is recorded as “no appreciable activity”. Further, the half-maximal effective concentration (EC50) with IMR-90 human cells (setting [10]) was greater than 25 µM. Moreover, the IC50 in data set [2] (setting [11]) is 9.1 µM.
The term inhibition denotes the drop in the measured response relative to a control, in per cent. For the compound `CC(C)(C)c1ccc(C(=O)Nc2cc(Cl)c(-c3cccc(Cl)c3)cc2C(=O)O)cc1` [Compound 4q], the inhibition at 10 µM turned out to be 90.7 ± 1.8% in data set [1] and 30.9 ± 3.5% in data set [3]. The EC50 in the data set on IMR-90 human cells (setting [12]) was greater than 25 µM. In addition, the half-inhibitory concentration (IC50) in data set [2] was 2.7 ± 0.05 µM.
For the compound `CC(C)(C)c1ccc(C(=O)Nc2cc(Cl)c(-c3ccc(C(=O)O)cc3)cc2C(=O)O)cc1` [Compound 4r], the “% T. brucei BSF growth inhibition (10 μM)” value in data set [1] is reported as 51.0 ± 14.3%. Moreover, in the data set on IMR-90 human cells (setting [10]), the half-maximal effective concentration (EC50) is greater than 25 µM. Further, the “% hGlk inhibition (10 μM)” value in data set [3] (10 μM compound, BLD = below level of detection) was determined as 3.5 ± 7.1%. Also, in data set [2] (setting [11]), the half-inhibitory concentration (IC50) came out at 3.5 ± 0.33 µM.
Broadly, the solubility is the concentration that dissolves in the medium under given conditions. The low end stands for little dissolved substance, the high end for much dissolved substance. As usually defined, the Papp is a coefficient for how fast a substance crosses the barrier. Read a high Papp as ready permeation. A word on the fraction unbound: it is the share of the substance not bound to proteins or other matrix. Low values mean extensive binding, high ones weak binding. Consider `CC(C)(C)c1ccc(C(=O)Nc2cc(Cl)c(-c3ccccc3)cc2C(=O)O)cc1` [Compound 4f], for which the solubility in [4] stood at 9.6 µM (≈ 3.92 µg/mL). The “% T. brucei BSF growth inhibition (10 μM)” value in data set [1] (10 µM) stood at 95.4 ± 0.8%. For the same compound, the inhibition at 10 µM in data set [1] came out at 95%; at Dopamine D1, 57%; in data set [3], 35.2 ± 8.3%; in data set [6], 87%; at Histamine H2 it was 98%; on Dopamine D3 it was 86%. For the same compound, the inhibition at 10 µM on Adrenergic α1B came out at 53%; in data set [7], 88%; in [8], 90%. The compound further came in with a percent inhibition with Thyroid hormone of 65%. For the same compound, the Papp came to 1.6 ×10⁻⁶ cm/s in “PAMPA permeability” (PAMPA permeability (Pe), donor pH 6.2, acceptor pH 7.4) and 49 ×10⁻⁶ cm/s in the data set “PAMPA permeability” (pH 7.4, PAMPA permeability (Pe), donor pH 7.4, acceptor pH 7.4). In addition, the concentration giving a half-maximal response (EC50) with IMR-90 human cells (setting [12]) is greater than 25 µM. The “microsomal stability, % parent remaining after 1 h” value in data set [5] is 55.5%; in [9] it was 46.5%. Also, the “plasma stability, % parent remaining after 3 h” value is listed as 97.4% in “Plasma stability, mouse” and 80.8% in the data set “Plasma stability, human”. Besides, the fraction unbound in “Plasma protein binding” (1 μM) is 0.01; in “Plasma protein binding” (10 μM), 0.009. Besides, in data set [2] (compared to bromide 2), the “improvement in rTbHK1 potency” value turned out to be 3.5 fold.
